ERp5 inh = inhibitors of ERp5-driven insulin aggregation, primary screen, biochemical, turbidity, absorbance 650 nm, single point; 90 min; AID 651711, 2012; inhibition, % at 9.99 µM; Protein disulfide-isomerase A6 (Homo sapiens), Q15084; 0.05% of 350,000 active;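 active = mean replicate inhibition above about 25%, with every replicate also reaching it, limit read from the data, passing the limit was not always enough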
Target sequence (Q15084 whole entry, looked up): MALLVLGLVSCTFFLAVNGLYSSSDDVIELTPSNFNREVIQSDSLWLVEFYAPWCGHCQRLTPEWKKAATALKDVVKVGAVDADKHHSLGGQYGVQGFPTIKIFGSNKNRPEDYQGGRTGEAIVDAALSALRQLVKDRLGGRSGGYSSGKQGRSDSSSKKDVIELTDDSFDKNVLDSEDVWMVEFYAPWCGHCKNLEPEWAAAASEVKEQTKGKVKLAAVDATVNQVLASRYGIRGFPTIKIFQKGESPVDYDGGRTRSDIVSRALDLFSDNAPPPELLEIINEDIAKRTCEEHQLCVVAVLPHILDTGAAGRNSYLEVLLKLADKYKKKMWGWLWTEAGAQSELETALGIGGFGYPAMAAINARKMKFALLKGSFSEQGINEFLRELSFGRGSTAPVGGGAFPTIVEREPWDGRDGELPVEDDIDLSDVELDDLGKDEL
PDI turbidity = inhibitors of human PDI, primary screen, biochemical, turbidity, single point, plate reader; inhibition, % at 10 µM; AID 588391, 2011; PDI insulin aggregation turbidity, A650, 90 min; 0.052% of 350,000 active; Protein disulfide-isomerase (Homo sapiens), P07237;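 active = mean inhibition across replicates of 30% or more, whatever share of single replicates reach that level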
Tb MetRS inh = T. brucei MetRS inhibitors, primary screen, biochemical, luminescence; purified T. brucei MetRS, ATP depletion, Kinase-Glo luminescence; methionyl-tRNA synthetase (Trypanosoma brucei brucei); inhibition, % at 11.9 µM; 0.4% of 360,000 active;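 active = inhibition above a per-plate cutoff of the control wells' mean inhibition plus 3 SD, cut at about 5.5% in these data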;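 note: 0% = DMSO wells median and 100% = median of wells with control inhibitor compound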
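Assay system: T. brucei methionyl-tRNA synthetase, purified | Medium: HEPES buffer with MgCl2, KCl, DTT, spermine, BSA, pyrophosphatase | Compound: 11.9 µM single point | Incubation: 15 min enzyme-compound preincubation, 2 h reaction, 10 min detection, 25 °C | Measured by: Kinase-Glo luciferase luminescence reporting remaining unconsumed ATP | Measure: % inhibition normalized to control-well medians | Replication: Singlicate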
* marks the source's active call; other numbers are inactive results. Shown are actives, neighbours in structure and some others; about 0.4% of the full set was active somewhere.

For COc1ccc(S(=O)(=O)Nc2ccc3c(c2)CC(=O)N([C@@H](C)CO)C[C@@H](C)[C@@H](CN(C)Cc2ccc(Cl)c(Cl)c2)O3)cc1 the results were ERp5 inh -4.
O=C(CCC(=O)Nc1ccc(Br)cc1)N/N=C/c1ccccc1O was read as ERp5 inh -2, PDI turbidity -19 and Tb MetRS inh 1.
C[C@@H]1CCCCO[C@@H](CN(C)CC2CCCCC2)[C@@H](C)CN([C@@H](C)CO)C(=O)c2cc(NS(=O)(=O)c3ccc(F)cc3)ccc2O1 was read as ERp5 inh 0.
`C[C@H]1CN([C@@H](C)CO)C(=O)c2cc(NS(C)(=O)=O)ccc2O[C@H]1CN(C)C(=O)Nc1cccc2ccccc12` gave ERp5 inh 6.
O=C(CSc1nnc2c(n1)[nH]c1ccc(F)cc12)NC1CC1 was read as ERp5 inh -2, PDI turbidity 5 and Tb MetRS inh 0.
C[C@@H]1CN([C@H](C)CO)C(=O)c2cc(NC(=O)CCCN(C)C)ccc2O[C@@H](C)CCCCO[C@H]1CN(C)S(=O)(=O)c1cccs1 was read as ERp5 inh -2.
O=C(C[C@H]1C(=O)N(Cc2cccnc2)C[C@@H]1Cc1ccccc1)Nc1ccccc1 was read as ERp5 inh 7, PDI turbidity -3 and Tb MetRS inh 0.
For O=C(CSc1nc2ccccc2[nH]1)Nc1ccc2[nH]c(=O)[nH]c2c1 the results were ERp5 inh 6, PDI turbidity -4 and Tb MetRS inh 0.
`CN(CC(=O)Nc1ccccc1Br)C(=O)c1cc(S(=O)(=O)N(C)C)ccc1N1CCCC1` gave ERp5 inh 3, PDI turbidity -6 and Tb MetRS inh 0.
For Cc1ccc(N=Cc2nc(-c3ccc(C)cc3)oc2O)cc1 the results were ERp5 inh 5, PDI turbidity -1 and Tb MetRS inh -1.
`O=C([C@H]1[C@H](CO)[C@H]2Cn3c(cccc3=O)[C@H]2N1CC1CC1)N1CCc2ccccc2C1` gave ERp5 inh -1.
Screening C=CCn1cc(/C=N/Nc2nc3ccccc3[nH]2)c2ccccc21 returned ERp5 inh -1, PDI turbidity 2 and Tb MetRS inh 5.6*.
Screening CCOc1ccc(CCN2C(=O)C(=O)N([C@@H](CC(C)C)CN3CCC[C@@H]3CN3C(=O)C(=O)NC[C@@H]3Cc3ccccc3)C[C@@H]2Cc2ccc(O)cc2)cc1 returned ERp5 inh 2, PDI turbidity 54* and Tb MetRS inh 0.
`CCC(=O)Nc1ccc2c(c1)C(=O)N(C)[C@H]1CC[C@@H](CC(=O)NCC3CC3)O[C@@H]1CO2` gave ERp5 inh 78*.
`Cc1nc2ccccc2c2oc(C(=O)N3CCC(C)CC3)cc12` gave ERp5 inh -11, PDI turbidity -5 and Tb MetRS inh -1.
For COc1ccc(NC(=S)N2CCCC(c3nc4ccc(C)cc4[nH]3)C2)c(OC)c1 (configuration not stated) the results were ERp5 inh 3, PDI turbidity 1 and Tb MetRS inh 0.
For CC12CCC3c4ccc(O)cc4CCC3C1CCC2=O (configuration not stated) the results were ERp5 inh -10, PDI turbidity 45* and Tb MetRS inh -1.
`COc1ccc(S(=O)(=O)N(C)C[C@@H]2OCCCC[C@@H](C)Oc3ccc(NS(=O)(=O)c4ccc(C)cc4)cc3C(=O)N([C@@H](C)CO)C[C@H]2C)cc1` gave ERp5 inh -4.
Cc1ccc(S(=O)(=O)Nc2ccc3c(c2)C(=O)N([C@H](C)CO)C[C@@H](C)[C@@H](CN(C)S(=O)(=O)c2ccc(C)cc2)O3)cc1 was read as ERp5 inh 1.
For C[C@@H]1CN([C@@H](C)CO)C(=O)Cc2cc(NS(=O)(=O)c3cccs3)ccc2O[C@H]1CN(C)C(=O)Nc1ccc(C(F)(F)F)cc1 the results were ERp5 inh 47*.
`Cc1ccc(S(=O)(=O)c2ccc(Oc3cccc(C)c3)cc2)cc1` gave PDI turbidity 32* and Tb MetRS inh 0.
Screening C[C@@H]1CN([C@@H](C)CO)C(=O)Cc2cc(NC(=O)Nc3ccc4c(c3)OCO4)ccc2O[C@H]1CN(C)C returned ERp5 inh 5.
`COCC(=O)N(C)C[C@H]1Oc2cc(C#CC(C)(C)O)ccc2S(=O)(=O)N([C@@H](C)CO)C[C@H]1C` gave ERp5 inh 68*.
For COc1cccc(-c2ccc([C@H]3[C@H](CO)N4C(=O)CN(C(=O)C5CC5)C[C@@H]34)cc2)c1 the results were ERp5 inh -8.
`Cc1ccccc1NC1=C/C(=N\S(=O)(=O)c2ccc(C(=O)O)cc2)c2ccccc2C1=O` gave ERp5 inh 10, PDI turbidity -6 and Tb MetRS inh 9.7*.
CCC(=O)Nc1ccc2c(c1)OC[C@@H](C)N(Cc1ccccc1)C[C@@H](C)[C@@H](OC)CN(C)C2=O was read as ERp5 inh 1.
For N=c1n(Cc2ccc(Cl)cc2)c2ccccc2n1CC(O)COc1ccccc1 (configuration not stated) the results were ERp5 inh -1, PDI turbidity 5 and Tb MetRS inh 0.
Screening O=C(CC1SC(=Nc2ccccc2)N(CCO)C1=O)Nc1ccccc1 (configuration not stated) returned ERp5 inh -5, PDI turbidity 2 and Tb MetRS inh -1.
`CC(=O)N1CC(=O)N2[C@@H](CO)[C@H](c3ccc(-c4ccc(C)cc4)cc3)[C@@H]2C1` gave ERp5 inh -3.
`Oc1c(Cl)cc(Cl)cc1CNc1ccccn1` gave ERp5 inh 1, PDI turbidity 4 and Tb MetRS inh 0.
C[C@@H]1CN([C@H](C)CO)C(=O)Cc2cc(NC(=O)c3ccncc3)ccc2O[C@H]1CN(C)S(=O)(=O)c1cn(C)cn1 was read as ERp5 inh 77*.
Screening CCC(=O)Nc1ccc2c(c1)C(=O)N(C)[C@H]1CC[C@H](CC(=O)NCC3CCCCC3)O[C@@H]1CO2 returned ERp5 inh 2.
Screening CCCNC(=O)[C@H]1[C@H](CO)[C@H]2Cn3c(ccc(C4=CCCC4)c3=O)[C@@H]1N2 returned ERp5 inh 2.
For COC(=O)CC1OCC=C2CN3CCC45C6=CC(=O)C(=O)C([N+](=O)[O-])=C6NC4C1C2CC35 (configuration not stated) the results were ERp5 inh 19, PDI turbidity 85* and Tb MetRS inh 0.
For S=C(Nc1ccccc1)Nc1nc2ccccc2n1CCOc1ccc(Br)cc1 the results were PDI turbidity 15 and Tb MetRS inh 3.
`O=C(CSc1nc2ccccc2[nH]1)Nc1ccc(F)cc1` gave ERp5 inh 3, PDI turbidity -2 and Tb MetRS inh 17*.
`O=C(C[C@H]1CC[C@@H]2[C@H](COC[C@@H](O)CN2C(=O)c2ccc(F)cc2)O1)Nc1ccc(-c2ccccc2)cc1` gave ERp5 inh -4.
For CC1(C)CC(=O)C2=C(C1)OC1=C(C(=O)CC(C)(C)C1)C2c1ccc(O)cc1O the results were PDI turbidity 77* and Tb MetRS inh -1.
`C[C@H]1CN([C@@H](C)CO)C(=O)c2cccc(NS(=O)(=O)c3cn(C)cn3)c2O[C@@H]1CN(C)S(=O)(=O)c1ccc(Cl)cc1` gave ERp5 inh 2.

Assay outcomes deposited in PubChem by several laboratories.
